Source: PubChem
In the library only some 3.1% were active in any assay of this set; here they are far more common.
KCNQ1 block – inhibitors of human KCNQ1 channel, primary screen, cell-based, thallium flux, high-throughput | CHO-K1 KCNQ1, FluxOR thallium flux fluorescence; stronger effect = higher value | B-score at 10 µM | 310,000 tested, 1.3% active;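 active = compounds whose thallium flux B-score, printed positive for inhibition, exceeds three library SD while starting fluorescence stays within three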;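 also: channel opened by potassium depolarization with thallium stimulus after 20 min compound exposure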
hERG rescue – hERG rescue from dofetilide block, primary screen, cell-based, CHO-hERG, FluxOR thallium flux, dofetilide IC70. Voltage-gated inwardly rectifying potassium channel KCNH2 (Homo sapiens), Q12809. dofetilide IC70 present. activation (rescue from dofetilide block), less the hit threshold, % at 10 µM. 310,000 tested, 0.51% active. AID 1511, 2009;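 active = activation above the mean of controls blocked by dofetilide plus 5 SD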;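 also: thallium influx through hERG after potassium depolarization seen as dye fluorescence rise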
KCNK3 inh – human KCNK3 channel inhibitors, primary screen, CHO cells, FluxOR thallium flux, B-score; Potassium channel subfamily K member 3 (Homo sapiens), O14649; FluxOR fluorescence; stronger effect = lower value; B-score at 10 µM; 340,000 tested, 0.84% active;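 active = B-score under library mean minus 4 SD, starting fluorescence ratio at most library mean plus 5 SD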;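 also: more negative B-score means stronger inhibition of thallium flux through KCNK3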
KCNK9 block – KCNK9 potassium channel inhibitors, primary screen, HEK293 cells, thallium flux; Potassium channel subfamily K member 9 (Homo sapiens), Q9NPC2; FluxOR thallium flux fluorescence; stronger effect = lower value; B-score at 10 µM; 310,000 tested, 1.2% active;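 active = ratio B-score over 3 SD below the library mean, with starting fluorescence within 5 SD of its mean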;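 also: negative B-score means less thallium flux so channel inhibition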
Target sequence (Q9NPC2 whole entry, looked up): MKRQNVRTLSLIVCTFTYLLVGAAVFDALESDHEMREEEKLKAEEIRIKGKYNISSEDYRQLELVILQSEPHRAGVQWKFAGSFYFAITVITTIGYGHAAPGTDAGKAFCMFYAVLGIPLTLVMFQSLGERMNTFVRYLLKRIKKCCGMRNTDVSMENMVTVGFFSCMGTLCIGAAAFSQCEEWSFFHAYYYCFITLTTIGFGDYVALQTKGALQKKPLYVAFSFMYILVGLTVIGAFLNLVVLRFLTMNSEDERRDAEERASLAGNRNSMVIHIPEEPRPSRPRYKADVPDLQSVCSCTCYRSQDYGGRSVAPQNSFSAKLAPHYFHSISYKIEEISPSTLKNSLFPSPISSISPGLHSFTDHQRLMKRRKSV
KCNQ1 pot – potentiators or activators of KCNQ1 channel, primary screen, cell-based, thallium flux, high-throughput; Potassium voltage-gated channel subfamily KQT member 1 (Homo sapiens), P51787; CHO-K1 KCNQ1, thallium flux FluxOR fluorescence; stronger effect = higher value; B-score at 10 µM; 310,000 tested, 0.35% active; AID 2648, 2010;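 active = fluorescence ratio B-score, a plate-corrected score, at least three library SD, with initial intensity B-score within 5 SD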
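System: Stable KCNQ1 CHO-K1 line | Incubation: 90 min dye loading and 20 min compound exposure, both at room temperature | Measure: Ratio B score | Medium: Assay buffer for compound exposure, DMSO matched across wells | Compound dosing: Single-concentration screen | Probe or stimulus: K+/Tl+ depolarizing stimulus | Measured by: Kinetic FluxOR fluorescence, 10 s baseline plus 110 s post-stimulus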
KCNK9 block conf – KCNK9 potassium channel inhibitors, confirmation, HEK293 cells, thallium flux, duplicate; shares compounds with KCNK9 block; FluxOR thallium flux fluorescence; inhibition, % at 10 µM; 4,900 tested, 43% active;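 active = thallium signal inhibited by more than 5 SD of the compound-free buffer control wells, on both duplicate plates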
Kir21 sel – mouse Kir2.1 channel inhibition, confirmation, selectivity assay for KCNK9 modulator project, cell-based, HEK293, thallium flux | shares compounds with KCNK9 block | Kir2.1 cells, FluxOR thallium flux fluorescence | inhibition, % at 10 µM | 4,900 tested, 4% active;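 active = thallium signal drop more than 5 SD beyond the mean of the no-compound control wells, seen in both duplicate plates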;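 also: signal is fluorescence rise after thallium addition divided by baseline fluorescence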
HEK293 Tl ctr – thallium flux in non-induced HEK293 cells, confirmation, counter-screen for KCNK9 inhibitor project, cell-based, second counter screen, non-induced KCNK9-HEK293; shares compounds with KCNK9 block; FluxOR thallium flux; 4,900 tested, 40% active; inhibition, % at 10 µM; AID 492997, 2010;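 active = thallium signal drop beyond 5 SD of the untreated control mean, on both duplicate plates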
Of the large screens only hits and unclear results are named; the others gave an inactive call (follow-up assays come after a bar, where shown).

CC(=O)N1CCCN(Cc2cn(-c3cc(C)ccc3C)nc2-c2ccccc2)CC1	none
Cc1ccc(/C=N/N2CCN(C3c4ccccc4-c4ccccc43)CC2)s1	none | KCNK9 block conf inactive | Kir21 sel inactive | HEK293 Tl ctr inactive
Cc1ccc(-c2cc(-c3n[nH]c(=S)o3)c3ccccc3n2)cc1	hERG rescue 12, KCNQ1 pot 15 | KCNK9 block conf inactive | Kir21 sel inactive | HEK293 Tl ctr inactive
CCCn1c(C2CCCN2c2nc(C)cs2)nc2cc(Cl)c(Cl)cc21 (stereo not given)	KCNK9 block -9.5 | KCNK9 block conf inactive | Kir21 sel inactive | HEK293 Tl ctr 34%
S=C(N/N=C/c1ccccc1Cl)Nc1ccccc1	none
CCOc1ccccc1C1N=C(c2ccc(OC)cc2)CC(c2ccccc2O)N1 (stereo not given)	none | KCNK9 block conf inactive | Kir21 sel inactive | HEK293 Tl ctr inactive
CN(C)CCCC(C)(O)C(Cc1ccccc1)c1ccccc1 (stereo not given)	none
CN(C)CC1CCC/C(=C/c2ccc(Cl)cc2)C1=O (stereo not given)	none (no result: KCNQ1 block, hERG rescue, KCNK9 block, KCNQ1 pot)
CCOC(=O)c1c(NC(=O)OC)sc2c1CCC2	none
O=C(CNC(c1ccccc1)c1ccccc1)Nc1ccccc1-c1ccccc1	KCNK9 block -12 | KCNK9 block conf 26% | Kir21 sel inactive | HEK293 Tl ctr 42%
CN1CCN(C(=O)CCN2C(=O)/C(=C/c3cccc(Br)c3)SC2=S)CC1	none
O=[N+]([O-])c1cc(Br)ccc1C[n+]1ccccc1	none (no result: KCNQ1 block, hERG rescue, KCNK9 block, KCNQ1 pot)
COc1ccccc1NC(=S)NCCSc1ccc(Cl)cc1	none
CCOC(=O)c1ccc(N2CCCCC2)c(NS(=O)(=O)c2cccc(C(F)(F)F)c2)c1	KCNK9 block -11 | KCNK9 block conf 56% | Kir21 sel inactive | HEK293 Tl ctr 34%
CC1CCN(C(=O)COC(=O)c2cccs2)CC1	none (no result: KCNQ1 block, hERG rescue, KCNK9 block, KCNQ1 pot)
NC(=S)n1[nH]c(-c2ccc([N+](=O)[O-])cc2)c(N=Nc2cccc(Cl)c2)c1=O	KCNQ1 pot 8 | KCNK9 block conf inactive | Kir21 sel inactive | HEK293 Tl ctr inactive
COc1ccc(NC2CCCN(C(=O)c3cccc(N(C)C)c3)C2)cc1 (stereo not given)	none | KCNK9 block conf inactive | Kir21 sel inactive | HEK293 Tl ctr inactive
Cc1noc(C)c1CSCC(=O)N(C)CC(=O)Nc1ccc(Cl)c(C(F)(F)F)c1	KCNK9 block -10 | KCNK9 block conf 52% | Kir21 sel inactive | HEK293 Tl ctr 24%
CSc1cc(-c2ccncc2)nc(-c2ccc(Cl)cc2)c1	none
CCCCn1c(=O)[nH]c2nc3cc(N)ccc3nc2c1=O	none (no result: KCNQ1 block, hERG rescue, KCNK9 block, KCNQ1 pot)
N#CC(c1ccccc1O)N1N=C(c2ccccc2)CC1c1ccccc1 (stereo not given)	KCNQ1 block 12, KCNK9 block -10 | KCNK9 block conf 40% | Kir21 sel inactive | HEK293 Tl ctr 47%
Cn1ccnc1SCC(=O)n1c2c(c3ccccc31)CCCC2	none | KCNK9 block conf inactive | Kir21 sel inactive | HEK293 Tl ctr inactive
Cn1c(Cc2ccccc2)nnc1SCC(=O)Nc1ccc(N2CCOCC2)cc1	none
CCC(C)NC(=O)COc1ccccc1[N+](=O)[O-] (stereo not given)	none
COc1ccc(C)cc1S(=O)(=O)N(CC(=O)NCc1ccc(Cl)cc1)Cc1ccccc1	KCNK9 block -10 | KCNK9 block conf inactive | Kir21 sel inactive | HEK293 Tl ctr 40%
COc1ccc(S(=O)(=O)N2CCOCC2)cc1NC(=O)C1CC1	none (no result: KCNQ1 block, hERG rescue, KCNK9 block, KCNQ1 pot)
CCN(CC)C(=O)[C@H]1C[C@H](CC(=O)NC/C=C(\C)CCC=C(C)C)C(=O)N2CCc3c([nH]c4cc(-c5ccco5)ccc34)[C@]12C	none (no result: KCNQ1 block, hERG rescue, KCNK9 block, KCNQ1 pot)
c1coc(CNCc2cccs2)c1	none
COc1ccc(CN=Cc2c(C(F)(F)F)[nH][nH]c2=O)cc1	KCNK9 block -11 | KCNK9 block conf 27% | Kir21 sel inactive | HEK293 Tl ctr inactive
Cc1ccc(NC(=O)N(Cc2cccnc2)Cc2ccco2)cc1C	none
CC1=CC(C/C(C)=C/COc2ccc3ccc(=O)oc3c2)OC1=O (stereo not given)	none
Cc1ccc(C)n1N1C(=O)/C(=C\c2ccc(Cl)cc2)SC1=S	none | KCNK9 block conf inactive | Kir21 sel inactive | HEK293 Tl ctr inactive
Nc1cc(C(=O)OCC(=O)Nc2ccc(N3CCOCC3)cc2)ccc1Cl	none (no result: KCNQ1 block, hERG rescue, KCNK9 block, KCNQ1 pot)
N#C/C(=C/c1ccc(OCc2ccc(C(=O)O)cc2)c(Br)c1)c1cccc(F)c1	none | KCNK9 block conf inactive | Kir21 sel inactive | HEK293 Tl ctr inactive
COc1ccc(CN2CCCC(C(=O)c3ccc4c(c3)OCO4)C2)c(F)c1 (stereo not given)	none | KCNK9 block conf inactive | Kir21 sel inactive | HEK293 Tl ctr inactive
CCCN(CC(=O)Nc1ccc(NC(C)=O)cc1)CC(=O)Nc1ccc(F)c(F)c1F	none
CC(NC(=O)C1CCC1)c1ccc(Br)cc1 (stereo not given)	none
O=C(NCC(=O)N1CCN(c2ccccc2O)CC1)c1ccccc1	none
CC1(c2nnc(-c3ccccc3)o2)CC(c2ccncc2)=NO1 (stereo not given)	none
COC(=O)c1c(NS(=O)(=O)c2ccc3ccccc3c2)sc2c1CCCC2	hERG rescue 17, KCNQ1 pot 33 | KCNK9 block conf inactive | Kir21 sel inactive | HEK293 Tl ctr inactive
O=C(Nc1cc(C(F)(F)F)ccc1N1CCCCC1)c1cccc([N+](=O)[O-])c1	none
COc1ccccc1/C=C/C=N/n1c(-c2ccc(Cl)cc2)n[nH]c1=S	none | KCNK9 block conf inactive | Kir21 sel inactive | HEK293 Tl ctr inactive
COc1ccccc1C(=O)Nc1ccncc1	none
COc1cc(CN2CCCC(C(=O)c3ccccc3SC)C2)cc(OC)c1 (stereo not given)	none | KCNK9 block conf inactive | Kir21 sel inactive | HEK293 Tl ctr inactive
